{"source": "paper PMC3178889", "about": "(Nature neuroscience, 2011)", "key": {"binding of Tα to UNC119": {"test_system": "binding of Tα to UNC119", "parameters": "species or system bovine", "conditions": "GST-UNC119 pulldown from retina lysate in the presence of peptide; immunoblot"}, "GST-UNC119": {"test_system": "GST-UNC119", "test": "GST-UNC119 pulldown of proteins from retina lysates or HEK cells", "type": "binding, bovine"}, "rod photoreceptors": {"test_system": "rod photoreceptors", "conditions": "passive diffusion after light activation; cited from earlier work"}, "human UNC119": {"target": "human UNC119 (Homo sapiens, UniProt Q13432)", "test": "Isothermal titration calorimetry", "type": "binding", "conditions": "ITC; for binding relative to the lauroyl Tα peptide: compared with lauroyl-GAGASAEEKH"}, "Tα": {"test_system": "Tα", "test": "GST-UNC119B pulldown from bovine retina lysate", "type": "binding", "conditions": "unpublished results of the authors"}, "[1]": {"test_system": "GTPase activity of Tα (purified Tαβγ)", "test": "GTPase activity of purified Tαβγ in the presence of depleted ROS membranes", "type": "biochemical", "method_in_brief": "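Purified native transducin (Tαβγ) reconstituted with depleted rod outer segment membranes, which carry rhodopsin and a trace of residual transducin. […] Components (transducin, UNC119, depleted membranes) checked by SDS-PAGE.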"}, "transducin": {"test_system": "transducin", "conditions": "absence of rhodopsin; cited from earlier work"}}, "note": "Entries after “also recorded” stand apart in the source; their conditions may differ. No end group written: not given here. *: point of attachment. Myristoyl = CCCCCCCCCCCCCC(=O)*; Lauroyl = CCCCCCCCCCCC(=O)*"}
{"substance": "Lauroyl-GAGASAEEKH", "values": [{"measurement": "competition for binding of Tα to UNC119", "setting": "binding of Tα to UNC119", "result": "competes for binding"}]}
{"substance": "Tα(G2A): Tα with G2 replaced with alanine, a mutation preventing Tα acylation", "values": [{"measurement": "interaction with GST-UNC119 in pulldown of protein expressed in HEK cells", "setting": "GST-UNC119; bovine Tα or Tα(G2A) expressed in HEK cells, anti-Tα blot", "result": "does not interact; also recorded: did not interact"}]}
{"substance": "Tα: rod photoreceptor transducin α-subunit", "values": [{"measurement": "t1/2 of light-induced translocation to the inner segment", "setting": "rod photoreceptors", "result": "3 to 5", "unit": "min"}, {"measurement": "interaction with GST-UNC119 in pulldown from retina lysate", "setting": "GST-UNC119; bovine or mouse retina lysate, Coomassie/LC-MS/MS or immunoblot", "result": "UNC119 interacts with Tα; also recorded: is pulled down"}]}
{"substance": "Lauroyl-GSCQSNENSE", "values": [{"measurement": "binding relative to the lauroyl Tα peptide", "setting": "human UNC119; listed as Lauroyl-ODR-3", "result": "more than one order of magnitude weaker"}, {"measurement": "binding relative to the lauroyl Tα peptide", "setting": "human UNC119; listed as ODR-3 N-terminal peptide", "result": "lower affinity interaction"}]}
{"substance": "Myristoyl-GAGASAEEKH", "values": [{"measurement": "interaction with recombinant human UNC119", "setting": "human UNC119", "result": "tight binding"}, {"measurement": "number of binding sites", "setting": "human UNC119; one-site model", "result": "single site"}]}
{"substance": "Tβγ: transducin βγ subunits", "values": [{"measurement": "t1/2 of light-induced translocation to the inner segment", "setting": "rod photoreceptors", "result": "approximately 12 min"}]}
{"substance": "GAGASAEEKH", "values": [{"measurement": "competition for binding of Tα to UNC119", "setting": "binding of Tα to UNC119", "result": "did not"}]}
{"substance": "UNC119B: isoform encoded by UNC119B gene, 61% similar and 52% identical to UNC119", "values": [{"measurement": "pulldown of Tα by GST-UNC119B", "setting": "Tα", "result": "pulls down Tα from bovine retina lysate"}]}
{"substance": "transducin: purified native heterotrimeric transducin", "values": [{"measurement": "Kcat of GTPase", "setting": "[1]; depleted ROS membranes reconstituted with transducin", "result": "1.5 moles GTPhydrolyzed/mol transducin/min"}, {"measurement": "GTPase activity rate of the reconstituted system", "setting": "[1]; purified Tαβγ in the presence of ROS membranes, Fig. 5C red line", "result": 1.5, "unit": "mole GTP/min"}, {"measurement": "GTP/GDP exchange rate constant", "setting": "transducin", "result": "10^−4 /sec"}]}
